An excerpt weighted towards active compounds, which were near 1.2% of everything screened.
FN deposition inh = inhibitors of fibronectin matrix deposition, primary screen, AH1F cells, Alexa488-fibronectin fluorescence, plate reader; AH1F fibroblasts, overnight; AID 743247, 2014; inhibition, % at 12.6 µM; hit rate 0.086% among 350,000;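 active = mean inhibition across replicates of 30% or more, regardless of how many single replicates reach that level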;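 also: positive control wells lacked labelled fibronectin entirely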
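Assay system: AH1F fibroblasts / Quantity: 10000 cells per well / Medium: DMEM plus 2% serum, read in PBS / Reagent: labelled fibronectin 24 nM / Dosing: single dose, pinned / Times: 1 h cell attachment, overnight exposure to compound and label / Signal: fluorescence, ex 485 nm, em 525 nm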
RAD54 inh = inhibitors of human RAD54 branch migration, primary screen, biochemical, fluorescence, single point | RAD54 Holliday junction branch migration, FAM/BHQ fluorescence | inhibition, % at 10.4 µM | AID 602329, 2012 | hit rate 0.14% among 360,000;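 active = mean normalized replicate activity at least 40 and at least half of replicates scoring 40 or more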;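 also: 0% = median of neutral control wells and 100% = median of positive control wells; inhibitors cause a drop in the FAM fluorescence signal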
NSD2 inh = NSD2 histone methyltransferase inhibitors, primary screen, biochemical, AlphaScreen, single concentration, set 2; hit rate 0.54% among 310,000; inhibition, % at 12.5 µM; NSD2 peptide methylation, 120 min; Histone-lysine N-methyltransferase NSD2 (Homo sapiens), O96028; in the data active = inhibition above about 50%
AF4-AF9 inh = inhibitors of AF4 peptide binding to AF9, primary screen, biochemical, AlphaScreen, biotin-AF4 peptide, FLAG-AF9, single point | hit rate 0.47% among 350,000 | AID 651704, 2012 | inhibition, % at 10 µM | Protein AF-9 (Homo sapiens), P42568;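 active = every replicate reaching a set inhibition limit, whatever the replicate mean, cut at about 25% in these data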;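 also: 0% = plate neutral control median and 100% = total signal loss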
Target sequence (P42568 whole entry, looked up): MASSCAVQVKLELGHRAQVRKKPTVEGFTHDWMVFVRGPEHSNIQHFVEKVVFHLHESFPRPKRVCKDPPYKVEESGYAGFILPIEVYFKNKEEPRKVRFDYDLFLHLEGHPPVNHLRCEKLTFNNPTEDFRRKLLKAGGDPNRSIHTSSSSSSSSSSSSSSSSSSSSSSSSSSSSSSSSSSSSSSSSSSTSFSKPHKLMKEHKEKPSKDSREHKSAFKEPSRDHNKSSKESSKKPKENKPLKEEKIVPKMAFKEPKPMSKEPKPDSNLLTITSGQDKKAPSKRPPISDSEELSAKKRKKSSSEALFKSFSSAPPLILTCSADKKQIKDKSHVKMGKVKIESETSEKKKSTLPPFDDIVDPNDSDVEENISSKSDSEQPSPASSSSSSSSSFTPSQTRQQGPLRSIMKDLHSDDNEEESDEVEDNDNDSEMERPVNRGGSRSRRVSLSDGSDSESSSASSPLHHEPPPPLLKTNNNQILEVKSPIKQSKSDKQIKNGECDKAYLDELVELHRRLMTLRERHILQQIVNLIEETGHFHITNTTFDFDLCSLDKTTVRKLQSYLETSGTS
RAD52 anneal inh = RAD52 DNA annealing inhibitors, primary screen, biochemical, FRET, single point, set 2 | hit rate 0.46% among 360,000 | inhibition, % at 18.7 µM | AID 651710, 2012 | recombinant RAD52 DNA annealing, FRET fluorescence;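 active = every replicate showing at least 50% inhibition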
N-glyco inh = increase of ERlucT glycosylation luciferase signal, primary screen, N-linked glycosylation inhibitor project, D54 ERlucT cells, luminescence, set 2 | D54 ERlucT glycosylation luciferase reporter, 24 h; percent of 100 nM tunicamycin response | reporter increase, % at 12.5 µM | hit rate 0.23% among 360,000 | AID 588692, 2011;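 active = mean luciferase reporter signal, scaled so untreated is 0 and the glycosylation-blocking control 100, at or above a set limit in every replicate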;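 also: luciferase carries N-glycosylation sites so blocking glycosylation raises the light; 0% = median of neutral control wells and 100% = median of 100 nM tunicamycin wells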
AlphaScreen intf = AlphaScreen signal interference counter-screen, dose response, artefact control, biochemical, cherry-picked samples, luminescence; shares compounds with AF4-AF9 inh; AC50, µM (doses to about 12 µM), inactives show at the top dose activity change, negative = inhibition; hit rate 45% among 530; cut-off not given, nearly all actives have AC50 up to about 14 µM
DNA binder FP = DNA-binding compounds via dye displacement, dose response, artefact control for RAD52 inhibitor project, biochemical, fluorescence polarization, cherry-pick | AC50, µM | shares compounds with RAD52 anneal inh | hit rate 8% among 1,000 | Salmon sperm DNA/acridine orange FP displacement;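 active = fitted half-maximal concentration for signal loss at or below twice the highest dose tested, in every separate run, actives reach about 64 µM in these data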
Alpha artifact = AlphaScreen signal interference with preloaded methylated product, dose response, artefact control for NSD2 inhibitor project, biochemical, cherry-picked samples; AlphaScreen artifact counterscreen, preloaded methylated H4 peptide; shares compounds with NSD2 inh; AC35, µM (doses to about 10 µM), for the others: top-dose activity change, negative = signal loss; hit rate 9.4% among 1,500; call rule not given here
Starred values were filed as active, the others as inactive.

Screening CN1CCN(CCCCOc2ccccc2C=O)CC1 returned FN deposition inh 14.6, RAD54 inh 19.0, NSD2 inh 26.4, AF4-AF9 inh 33.1*, RAD52 anneal inh 87.4*, N-glyco inh -4.8, AlphaScreen intf -36.0% and DNA binder FP inactive.
CCN(CC)CCCNc1ccc2ncn3c4ccc(O)cc4c(=O)c1c23 was read as FN deposition inh 1.3, NSD2 inh 64.3*, AF4-AF9 inh 24.0, RAD52 anneal inh inactive, N-glyco inh 80.6*, AlphaScreen intf -20.3% and Alpha artifact -3.1%.
`CN(C)c1ccc(N=Nc2ccccc2Br)cc1` gave FN deposition inh 5.3, RAD54 inh 3.3, NSD2 inh 16.7, AF4-AF9 inh 35.0*, RAD52 anneal inh -14.4, N-glyco inh -14.9 and AlphaScreen intf 11.6µM*.
`CCCn1c2ccccc2c2nc3ccccc3nc21` gave FN deposition inh 7.8, RAD54 inh -2.8, NSD2 inh -12.4 and N-glyco inh 3.6.
Screening COc1ccc(NS(=O)(=O)c2cc(OC)ccc2OC)cc1 returned FN deposition inh -1.3, RAD54 inh -1.7, NSD2 inh 50.0, AF4-AF9 inh -1.2, RAD52 anneal inh -10.1 and N-glyco inh 0.1.
CNC[C@H]1Oc2c(NC(=O)Nc3ccc(F)cc3)cccc2C(=O)N([C@H](C)CO)C[C@H]1C was read as RAD54 inh 5.3, AF4-AF9 inh 1.1 and RAD52 anneal inh -3.9.
Screening CN(C)c1ccc(/C=C2/C[N+](C)(C)C/C(=C/c3ccc(N(C)C)cc3)C2=O)cc1 returned FN deposition inh -19.1, NSD2 inh 66.2*, AF4-AF9 inh 56.3*, RAD52 anneal inh -124.8, N-glyco inh 5.9, AlphaScreen intf 5.83µM* and Alpha artifact 9.46µM*.
`C[C@H]1CCCCO[C@@H](CN(C)C(=O)Cc2ccccc2)[C@@H](C)CN([C@@H](C)CO)C(=O)c2cc(NC(=O)Cc3ccccc3)ccc2O1` gave FN deposition inh -7.8, RAD54 inh 0.7, AF4-AF9 inh 4.2 and RAD52 anneal inh 13.8.
For C[C@@H]1CN([C@H](C)CO)C(=O)Cc2cc(NC(=O)Nc3ccc4c(c3)OCO4)ccc2O[C@@H]1CN(C)CC1CCCCC1 the results were RAD54 inh -0.6, AF4-AF9 inh 7.0 and RAD52 anneal inh 20.2.
Screening C[C@@H]1CN([C@H](C)CO)C(=O)Cc2cc(NC(=O)Nc3ccc4c(c3)OCO4)ccc2O[C@@H]1CN(C)C(=O)Nc1ccc(F)cc1 returned RAD54 inh -9.3.
CC1=C/C(=C(\c2cc(C)c(O)c(Br)c2)c2ccccc2S(=O)(=O)O)C=C(Br)C1=O was read as FN deposition inh 6.6, RAD54 inh 7.5, NSD2 inh 50.4*, AF4-AF9 inh 52.4*, RAD52 anneal inh -2.7, N-glyco inh -7.2, AlphaScreen intf 8.9µM* and Alpha artifact 7.81µM*.
Screening C#CCOCCOCCOCCNc1nc(N2CCN(C(=O)[C@H](CCCN=C(N)N)n3cc(C(N)[C@@H](C)CC)nn3)CC2)nc(N2CCN(C(=O)[C@H](CCCCN)n3cc([C@@H](N)CC(N)=O)nn3)CC2)n1 (some centres undefined) returned FN deposition inh 2.0, RAD54 inh -38.1, AF4-AF9 inh 36.8*, RAD52 anneal inh 65.9*, N-glyco inh 1.3, AlphaScreen intf -13.0% and DNA binder FP inactive.

Bioassay records: PubChem BioAssay, Broad Institute
